Measurements as given in ChEMBL document CHEMBL4219099, “Design, synthesis and biological evaluation of novel 7-azaspiro[3.5]nonane derivatives as GPR119 agonists” (Bioorg Med Chem, 2018).
Values after ≈ are worked out from the molar mass of the structure shown.

How the values were obtained:
[1] = target: T1, Glucose-dependent insulinotropic receptor (Homo sapiens, UniProt Q8TDV5); experiment: Agonist activity at human GPR119 expressed in Flp-In-T-Rex-HEK293 cells assessed as increase in intracellular cAMP level after 30 mins by HTRF assay; assay type: functional, cell-based
T1 sequence (Q8TDV5 whole entry): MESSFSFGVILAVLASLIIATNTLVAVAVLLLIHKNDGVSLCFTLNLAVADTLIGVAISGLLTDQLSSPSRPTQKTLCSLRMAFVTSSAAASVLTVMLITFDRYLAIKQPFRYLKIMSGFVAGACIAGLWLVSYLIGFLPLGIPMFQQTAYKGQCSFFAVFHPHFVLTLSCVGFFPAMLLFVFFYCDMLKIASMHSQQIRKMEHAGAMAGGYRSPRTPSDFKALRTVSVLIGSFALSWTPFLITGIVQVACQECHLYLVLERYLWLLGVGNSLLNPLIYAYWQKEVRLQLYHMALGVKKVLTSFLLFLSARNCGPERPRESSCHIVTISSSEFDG
How it was run: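 Flp-In-T-Rex-HEK293 cells overexpressing human GPR119, tetracycline-induced 24 h, plated at 5000 cells/well in D-MEM with 1 mM IBMX and 0.01% BSA, then exposed to compound 30 min at 37 °C. cAMP read with HiRange HTRF kit. Basal cAMP subtracted from stimulated level; EC50 taken as concentration giving 50% of maximal response, fitted from dose-response curves.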

[2] = Aqueous solubility of the compound in pH 6.8 phosphate buffer after 24 hrs by HPLC analysis; assay type: physicochemical
How it was run: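 Excess solid shaken in pH 6.8 phosphate buffer at 25 °C for 24 h. Suspension centrifuged at 3000 and 11000 rpm, 10 min each. Supernatant diluted in 50% aqueous acetonitrile and quantified by reversed-phase HPLC (0.1% phosphoric acid/acetonitrile, column 40 °C, UV 210 nm).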

[3] = Solubility of the compound in fasted state simulated intestinal fluid incubated for 2 hrs in shaker and subsequently incubated at 37 degC for 22 hrs in water bath by HPLC analysis; assay type: physicochemical
How it was run: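 FaSSIF (pH 6.5) with excess compound shaken at 25 °C for 2 h, then held at 37 °C for 22 h. Centrifuged at 3000 and 11000 rpm, 10 min. Supernatant diluted with 50% aqueous acetonitrile or acetonitrile/methanol 1:1. Concentration by reversed-phase HPLC: 0.1% phosphoric acid/acetonitrile, column 40 °C, UV 210 nm.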

[4] = target: Cytochrome P450 2C9 (Homo sapiens, UniProt P11712); experiment: Inhibition of CYP2C9 in human liver microsomes; assay type: ADME
[5] = target: Cytochrome P450 2C19 (Homo sapiens, UniProt P33261); experiment: Inhibition of CYP2C19 in human liver microsomes; assay type: ADME
[6] = target: T2, Cytochrome P450 1A2 (Homo sapiens, UniProt P05177); experiment: Inhibition of CYP1A2 in human liver microsomes; assay type: ADME
T2 sequence (P05177 whole entry): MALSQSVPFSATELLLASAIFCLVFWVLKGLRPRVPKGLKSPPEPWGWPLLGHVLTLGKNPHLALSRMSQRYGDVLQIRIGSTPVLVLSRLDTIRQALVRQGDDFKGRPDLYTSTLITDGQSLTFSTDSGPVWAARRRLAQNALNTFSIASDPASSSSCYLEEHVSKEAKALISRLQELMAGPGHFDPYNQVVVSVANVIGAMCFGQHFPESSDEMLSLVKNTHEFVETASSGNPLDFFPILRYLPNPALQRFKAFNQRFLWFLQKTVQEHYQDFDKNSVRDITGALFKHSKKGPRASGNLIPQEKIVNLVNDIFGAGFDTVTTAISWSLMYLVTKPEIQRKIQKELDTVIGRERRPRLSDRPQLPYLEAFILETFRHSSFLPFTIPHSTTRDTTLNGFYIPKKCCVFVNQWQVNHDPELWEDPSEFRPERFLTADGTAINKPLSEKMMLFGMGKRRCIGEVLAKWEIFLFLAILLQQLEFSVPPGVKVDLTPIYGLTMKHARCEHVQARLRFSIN

[7] = target: Cytochrome P450 2D6 (Homo sapiens, UniProt P10635); experiment: Inhibition of CYP2D6 in human liver microsomes; assay type: ADME
[8] = target: Cytochrome P450 3A4 (Homo sapiens, UniProt P08684); experiment: Inhibition of CYP3A4 in human liver microsomes; assay type: ADME
[9] = Clearance in Sprague-Dawley rat plasma at 3 mg/kg, iv or 10 mg/kg, po by liquid chromatography-tandem mass spectrometry analysis; assay type: ADME, organism-based
How it was run: (§1)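 Fasted male SD rats given a single dose, iv 3 mg/kg in 20% 2-hydroxypropyl-β-cyclodextrin or po 10 mg/kg in 0.5% methylcellulose with 0.1% Tween80. Tail-vein blood taken at time points and spun to plasma. Analyte quantified by LC-MS/MS; parameters from non-compartmental analysis.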

[10] = Volume of distribution at steady state in Sprague-Dawley rat plasma at 3 mg/kg, iv by liquid chromatography-tandem mass spectrometry analysis; assay type: ADME, organism-based; conditions: read-out: Vdss; how it was run: as §1
[11] = Half life in Sprague-Dawley rat plasma at 3 mg/kg, iv by liquid chromatography-tandem mass spectrometry analysis; assay type: ADME, organism-based; how it was run: as §1
[12] = AUC (0 to t) in Sprague-Dawley rat plasma at 10 mg/kg, po by liquid chromatography-tandem mass spectrometry analysis; assay type: ADME, organism-based; how it was run: as §1
[13] = Oral bioavailability in Sprague-Dawley rat plasma at 10 mg/kg by liquid chromatography-tandem mass spectrometry analysis; assay type: ADME, organism-based; how it was run: as §1
[14] = system: Rattus norvegicus; experiment: Antidiabetic activity in Zucker diabetic rat assessed as reduction in plasma glucose AUC (0 to 2 hrs) at 10 mg/kg, po pretreated for 30 mins followed by glucose challenge by oGTT assay relative to control; assay type: functional; set-up: scale not given: the % may be the effect or the level left
How it was run: (§2)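 Male Zucker diabetic fatty and lean rats, 9 weeks old, fasted overnight. Dosed orally in 20 w/v% HP-β-CD; 30 min later given oral glucose at 2 g/kg. Tail-vein plasma glucose followed over 2 h by glucose assay kit. Glucose excursion expressed as ΔAUC 0–2 h versus vehicle; mean ± SE, Welch's t-test.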

[15] = system: Rattus norvegicus; experiment: Antidiabetic activity in Zucker diabetic rat assessed as reduction in plasma glucose AUC (0 to 2 hrs) at 30 mg/kg, po pretreated for 30 mins followed by glucose challenge by oGTT assay relative to control; assay type: functional; set-up: scale not given: the % may be the effect or the level left; how it was run: as §2

Sequence of Cytochrome P450 2C19 (P33261 whole entry): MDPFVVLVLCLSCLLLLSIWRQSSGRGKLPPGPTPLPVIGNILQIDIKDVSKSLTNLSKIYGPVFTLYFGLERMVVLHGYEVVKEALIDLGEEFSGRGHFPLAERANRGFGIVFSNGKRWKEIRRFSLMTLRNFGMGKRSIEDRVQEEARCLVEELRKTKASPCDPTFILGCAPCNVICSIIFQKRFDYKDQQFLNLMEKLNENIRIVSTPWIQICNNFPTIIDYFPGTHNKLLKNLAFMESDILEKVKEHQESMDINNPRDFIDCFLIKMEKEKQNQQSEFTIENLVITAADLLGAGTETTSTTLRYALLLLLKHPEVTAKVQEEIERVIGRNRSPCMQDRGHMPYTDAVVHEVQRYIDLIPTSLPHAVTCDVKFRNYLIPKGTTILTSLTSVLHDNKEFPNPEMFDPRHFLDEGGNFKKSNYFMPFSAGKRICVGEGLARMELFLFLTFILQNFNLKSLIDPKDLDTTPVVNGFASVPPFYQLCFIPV
Sequence of Cytochrome P450 2C9 (P11712 whole entry): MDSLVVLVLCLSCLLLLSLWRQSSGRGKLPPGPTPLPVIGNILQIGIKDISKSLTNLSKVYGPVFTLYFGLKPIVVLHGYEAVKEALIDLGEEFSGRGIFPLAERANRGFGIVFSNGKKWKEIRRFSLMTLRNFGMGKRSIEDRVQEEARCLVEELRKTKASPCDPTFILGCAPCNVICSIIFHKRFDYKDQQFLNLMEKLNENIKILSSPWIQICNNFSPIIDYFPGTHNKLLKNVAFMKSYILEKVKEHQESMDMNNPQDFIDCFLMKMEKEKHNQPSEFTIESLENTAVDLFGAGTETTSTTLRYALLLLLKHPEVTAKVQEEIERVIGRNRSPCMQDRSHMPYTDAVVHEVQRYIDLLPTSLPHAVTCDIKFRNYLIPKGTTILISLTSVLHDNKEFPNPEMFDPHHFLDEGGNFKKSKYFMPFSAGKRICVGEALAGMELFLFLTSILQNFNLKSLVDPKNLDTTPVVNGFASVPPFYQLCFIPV
Sequence of Cytochrome P450 2D6 (P10635 whole entry): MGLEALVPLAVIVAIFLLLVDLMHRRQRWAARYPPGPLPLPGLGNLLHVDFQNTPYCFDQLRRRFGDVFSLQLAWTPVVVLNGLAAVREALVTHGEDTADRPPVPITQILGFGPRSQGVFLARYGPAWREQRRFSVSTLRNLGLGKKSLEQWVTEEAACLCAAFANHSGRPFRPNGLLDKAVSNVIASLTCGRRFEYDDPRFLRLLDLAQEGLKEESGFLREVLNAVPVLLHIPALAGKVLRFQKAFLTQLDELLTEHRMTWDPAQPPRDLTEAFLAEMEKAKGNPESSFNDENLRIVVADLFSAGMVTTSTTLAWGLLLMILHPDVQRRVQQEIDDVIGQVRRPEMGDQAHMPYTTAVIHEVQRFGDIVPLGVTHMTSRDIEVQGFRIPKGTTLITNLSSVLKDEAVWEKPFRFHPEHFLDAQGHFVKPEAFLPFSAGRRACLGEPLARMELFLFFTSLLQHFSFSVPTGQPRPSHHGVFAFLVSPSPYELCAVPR
Sequence of Cytochrome P450 3A4 (P08684 whole entry): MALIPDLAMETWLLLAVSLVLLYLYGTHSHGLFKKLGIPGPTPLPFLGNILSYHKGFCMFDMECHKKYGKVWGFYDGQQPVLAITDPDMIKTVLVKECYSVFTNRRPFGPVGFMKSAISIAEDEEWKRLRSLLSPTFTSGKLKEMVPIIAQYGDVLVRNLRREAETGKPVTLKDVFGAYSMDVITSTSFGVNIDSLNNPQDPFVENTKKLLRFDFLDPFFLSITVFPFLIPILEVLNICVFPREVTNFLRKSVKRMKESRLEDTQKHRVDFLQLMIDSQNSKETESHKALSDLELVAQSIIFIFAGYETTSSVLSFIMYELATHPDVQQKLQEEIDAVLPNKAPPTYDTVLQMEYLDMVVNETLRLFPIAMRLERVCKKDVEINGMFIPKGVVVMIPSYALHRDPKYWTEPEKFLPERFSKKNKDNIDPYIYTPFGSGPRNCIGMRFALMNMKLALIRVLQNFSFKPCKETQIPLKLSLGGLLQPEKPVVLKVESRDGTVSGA

| SMILES | EC50 [1] | solubility at 24 h [2] | solubility at 24 h [3] | also measured |
| --- | --- | --- | --- | --- |
| CS(=O)(=O)c1ccc(OCCCC2CC3(CCN(C(=O)OC4CCCC4)CC3)C2)cc1F | 23 nM | < 0.14 µg/mL | 7.65 µg/mL (≈ 16.4 µM) |  |
| CCc1cnc(N2CCC3(CC2)CC(CCCOc2ccc(S(C)(=O)=O)cc2F)C3)nc1 | 225 nM |  |  |  |
| CC(C)OC(=O)N1CCC2(CC1)CC(CCCOc1ccc(C(=O)NC3CC3)nc1)C2 | 47 nM | 2.11 µg/mL (≈ 4.91 µM) |  |  |
| CC(C)OC(=O)N1CCC2(CC1)CC(CCCOc1ccc(C(=O)N3CC(O)C3)c(F)c1)C2 | 40 nM | 1.89 µg/mL (≈ 4.09 µM) |  | IC50 ([4]; read-out: IC50): < 10000 nM; IC50 ([5]; read-out: IC50): < 10000 nM |
| CC(C)OC(=O)N1CCC2(CC1)CC(CCCOc1ccc(C(=O)N3CCCC3)c(F)c1)C2 | 29 nM | 3.85 µg/mL (≈ 8.36 µM) | 92.4 µg/mL (≈ 201 µM) | IC50 ([6]; read-out: IC50): < 10000 nM; IC50 ([4]; read-out: IC50): < 10000 nM; IC50 ([5]; read-out: IC50): < 10000 nM |
| CC(C)(C)OC(=O)N1CCC2(CCC(CCOc3ccc(S(C)(=O)=O)cc3)CC2)CC1 | 55 nM |  |  |  |
| CC(C)OC(=O)N1CCC2(CC1)CC(CCCOc1ccc(C(=O)N3CCC3)c(F)c1)C2 | 34 nM | 3.43 µg/mL (≈ 7.68 µM) |  | IC50 ([4]; read-out: IC50): < 10000 nM; IC50 ([5]; read-out: IC50): < 10000 nM |
| CC1(OC(=O)N2CCC3(CC2)CC(CCCOc2ccc(S(C)(=O)=O)c(F)c2)C3)CC1 | 13 nM | < 0.15 µg/mL | 1.27 µg/mL (≈ 2.8 µM) |  |
| CC(C)OC(=O)N1CCC2(CC1)CC(CCCOc1ccc(C(=O)NC3CC3)cn1)C2 | 63 nM | 2.24 µg/mL (≈ 5.21 µM) |  |  |
| CC(C)OC(=O)N1CCC2(CC1)CC(CCCOc1ccc(C(N)=O)c(F)c1)C2 | 52 nM |  |  |  |
| CC(C)(C)OC(=O)N1CCC2(CC1)CC(CCCOc1ccc(S(C)(=O)=O)c(F)c1)C2 | 9 nM |  |  |  |
| CCc1cnc(N2CCC3(CC2)CC(CCCOc2ccc(S(C)(=O)=O)c(F)c2)C3)nc1 | 123 nM |  |  |  |
| CC(C)(C)COC(=O)N1CCC2(CC1)CC(CCCOc1ccc(S(C)(=O)=O)c(F)c1)C2 | 31 nM |  |  |  |
| Cc1ccc(N2CCC3(CC2)CC(CCCOc2ccc(S(C)(=O)=O)cc2)C3)nc1 | 348 nM |  |  |  |
| CC(C)OC(=O)N1CCC2(CC1)CC(CCCOc1ccc(S(C)(=O)=O)cc1)C2 | 70 nM | 0.17 µg/mL (≈ 0.401 µM) | 7.09 µg/mL (≈ 16.7 µM) |  |
| CC(C)c1noc(N2CCC3(CC2)CC(CCCOc2ccc(S(C)(=O)=O)cc2)C3)n1 | 35 nM | < 0.13 µg/mL | 2.51 µg/mL (≈ 5.61 µM) |  |
| CC(C)(C)OC(=O)N1CCC2(CC1)CC(CCOc1ccc(S(C)(=O)=O)cc1)C2 | 183 nM |  |  |  |
| CC(C)(C)OC(=O)N1CCC2(CC1)CC(CCCOc1ccc(S(C)(=O)=O)cc1)C2 | 14 nM | < 0.13 µg/mL | 3.48 µg/mL (≈ 7.95 µM) |  |
| CC(C)OC(=O)N1CCC2(CC1)CC(CCCOc1ccc(C(=O)N(C)C3CC3)c(F)c1)C2 | 67 nM |  |  |  |
| CC(C)(C)OC(=O)N1CCC2(CC1)CC2CCOc1ccc(S(C)(=O)=O)cc1 (stereo unspecified) | 2390 nM |  |  |  |
| CCc1cnc(N2CCC3(CC2)CC(CCCOc2ccc(S(C)(=O)=O)cc2)C3)nc1 | 31 nM | < 0.12 µg/mL | 0.64 µg/mL (≈ 1.44 µM) |  |
| CC(C)(C)OC(=O)N1CCC2(CCC(CCCOc3ccc(S(C)(=O)=O)cc3)CC2)CC1 | 2590 nM |  |  |  |
| CC(C)OC(=O)N1CCC2(CC1)CC(CCCOc1ccc(S(C)(=O)=O)c(F)c1)C2 | 18 nM | < 0.16 µg/mL | 2.52 µg/mL (≈ 5.71 µM) |  |
| CC(C)(C)OC(=O)N1CCC2(CC1)CC(CCCOc1ccc(S(C)(=O)=O)cc1F)C2 | 25 nM |  |  |  |
| CC(C)OC(=O)N1CCC2(CC1)CC(CCCOc1ccc(C(=O)NC3CC3)c(F)c1)C2 | 8 nM | 0.21 µg/mL (≈ 0.47 µM) | 8.58 µg/mL (≈ 19.2 µM) |  |
| CC(C)(C)OC(=O)N1CCC2(CC1)CC2CCCOc1ccc(S(C)(=O)=O)cc1 (stereo unspecified) | 830 nM |  |  |  |
| CC(C)OC(=O)N1CCC2(CC1)CC(CCCOc1ccc(C(=O)NCC(N)=O)c(F)c1)C2 | 48 nM | 1.77 µg/mL (≈ 3.82 µM) | 18.4 µg/mL (≈ 39.7 µM) | IC50 [6]: Not Active; IC50 [4]: Not Active; IC50 [5]: Not Active; IC50 [7]: Not Active; IC50 [8]: Not Active; clearance [9]: 15.5 mL/min/kg; Vd [10]: 1.01 L/kg; half-life [11]: 50.5 min; AUC(0-t) [12]: 9510 ng·h/mL; bioavailability [13]: 88.6%; Activity [14]: 34%; Activity [15]: 40.2% |
| CC(C)(C)OC(=O)N1CCC2(CC1)CC(CCCCOc1ccc(S(C)(=O)=O)cc1)C2 | 154 nM |  |  |  |
